Experimental data: ChEMBL document CHEMBL4196022, “Alkynyl-containing phenylthiazoles: Systemically active antibacterial agents effective against methicillin-resistant Staphylococcus aureus (MRSA)” (Eur J Med Chem, 2018)
Values after ≈ are worked out from the molar mass of the structure shown. Active and inactive are the calls of the source. The rule behind the calls is not given here.

Experiments:
Staphylococcus aureus [1] = assay: Antibacterial activity against methicillin-resistant Staphylococcus aureus NRS107 after 20 hrs by broth microdilution assay; assay type: functional; settings: NRS107, 20 h
Outline: (§1)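 Broth microdilution per CLSI in cation-adjusted Mueller Hinton broth. Compounds serially diluted, in triplicate. Incubation at 37 °C for at least 20 hours. MIC taken as the lowest concentration with no visible bacterial growth.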

Staphylococcus aureus [2] = assay: Bactericidal activity against methicillin-resistant Staphylococcus aureus USA300 up to 18 hrs by broth microdilution assay; assay type: functional; settings: USA300, 18 h, read-out: MBC99.9
Staphylococcus aureus [3] = assay: Antibacterial activity against vancomycin-resistant Staphylococcus aureus VRS12 after 20 hrs by broth microdilution assay; assay type: functional; settings: VRS12, 20 h; outline: as §1
Staphylococcus aureus [4] = assay: Antibacterial activity against methicillin-resistant Staphylococcus aureus NRS119 after 20 hrs by broth microdilution assay; assay type: functional; settings: NRS119, 20 h; outline: as §1
Staphylococcus aureus [5] = assay: Potency index, ratio of vancomycin MIC to compound MIC for antibacterial activity against vancomycin-resistant Staphylococcus aureus VRS10; assay type: functional
HRT-18 cell line = assay: Cytotoxicity against human HRT18 cells assessed as reduction in cell viability up to 32 ug/ml after 2 hrs by MTS assay; assay type: cell-based; settings: hrt-18, 2 h
J774 = assay: Cytotoxicity against mouse J774 cells assessed as reduction in cell viability up to 16 ug/ml after 24 hrs by MTS assay; assay type: cell-based; settings: j774, 24 h
Outline: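 J774 murine macrophages were grown in DMEM with 10% FBS at 37 °C, 5% CO2. Compounds were tested at 8, 16 and 32 μg/mL in triplicate for 24 h, with a DMSO-matched control. MTS was added for 4 h and absorbance read at 490 nm. Viability is given as % of DMSO control (mean ± SD); Student t-test with Holm-Sidak test.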

Staphylococcus aureus [6] = assay: Antibacterial activity against methicillin-resistant Staphylococcus aureus NRS123 (USA400) infected in mouse J774 cells at 16 ug/ml after 24 hrs; assay type: functional, organism-based
Outline: (§2)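 J774 macrophages grown in DMEM with 10% FBS at 37 °C, 5% CO2. Infected with USA400 at MOI ~100:1 for 1 h, then washed with gentamicin 50 μg/mL. Treated in triplicate wells for 24 h, washed with gentamicin again and lysed with 0.1% Triton X-100. Lysate plated on tryptic soy agar for 18–22 h; CFU/mL counted.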

Staphylococcus aureus [7] = assay: Ratio of MBC to MIC for methicillin-resistant Staphylococcus aureus NRS119; assay type: functional
Outline: (§3)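 MBC/MIC ratio. […] MBC by plating no-growth wells onto tryptic soy agar at 37 °C for at least 18 h; taken as the concentration giving 99.9% growth inhibition.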

Staphylococcus aureus [8] = assay: Ratio of MBC to MIC for methicillin-resistant Staphylococcus aureus NRS107; assay type: functional; outline: as §3
Staphylococcus aureus [9] = assay: Ratio of MBC to MIC for vancomycin-resistant Staphylococcus aureus VRS11a; assay type: functional; outline: as §3
Staphylococcus aureus [10] = assay: Potency index, ratio of vancomycin MIC to compound MIC for antibacterial activity against vancomycin-resistant Staphylococcus aureus VRS12; assay type: functional
Staphylococcus aureus [11] = assay: Bactericidal activity against methicillin resistant vancomycin-resistant Staphylococcus aureus VRS12 up to 18 hrs by broth microdilution assay; assay type: functional; settings: VRS12, 18 h, read-out: MBC99.9
Outline: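 MBC set up from the MIC plates. Aliquots from wells with no growth spotted onto tryptic soy agar and incubated at 37 °C for at least 18 hours. MBC taken as the lowest concentration giving 99.9% inhibition of bacterial growth.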

Staphylococcus aureus [12] = assay: Antibacterial activity against vancomycin-resistant Staphylococcus aureus VRS11a after 20 hrs by broth microdilution assay; assay type: functional; outline: as §1
Staphylococcus aureus [13] = assay: Potency index, ratio of vancomycin MIC to compound MIC for antibacterial activity against vancomycin-resistant Staphylococcus aureus VRS11a; assay type: functional
Staphylococcus aureus [14] = assay: Ratio of MBC to MIC for vancomycin-resistant Staphylococcus aureus VRS10; assay type: functional; outline: as §3
Staphylococcus aureus [15] = assay: Bactericidal activity against methicillin-resistant Staphylococcus aureus USA300 at 4 times MIC after 24 hrs by time kill assay; assay type: functional, organism-based
Staphylococcus aureus [16] = assay: Ratio of MBC to MIC for methicillin-resistant Staphylococcus aureus USA300; assay type: functional; settings: read-out: Ratio; outline: as §3
Staphylococcus aureus [17] = assay: Antibacterial activity against vancomycin-resistant Staphylococcus aureus VRS10 after 20 hrs by broth microdilution assay; assay type: functional; settings: VRS10, 20 h; outline: as §1
Staphylococcus aureus [18] = assay: Bactericidal activity against methicillin-resistant Staphylococcus aureus NRS107 up to 18 hrs by broth microdilution assay; assay type: functional; settings: NRS107, 18 h, read-out: MBC99.9
[19] = Selectivity index, ratio of toxic concentration for human HRT18 cells to MIC for methicillin-resistant Staphylococcus aureus; assay type: toxicity; settings: read-out: Selectivity Index
Staphylococcus aureus [20] = assay: Ratio of MBC to MIC for vancomycin-resistant Staphylococcus aureus VRS12; assay type: functional; outline: as §3
Staphylococcus aureus [21] = assay: Bactericidal activity against methicillin resistant vancomycin-resistant Staphylococcus aureus VRS10 up to 18 hrs by broth microdilution assay; assay type: functional; settings: VRS10, 18 h, read-out: MBC99.9
Staphylococcus aureus [22] = assay: Antibacterial activity against methicillin-resistant Staphylococcus aureus USA300 after 20 hrs by broth microdilution assay; assay type: functional; settings: USA300, 20 h; outline: as §1
Staphylococcus aureus [23] = assay: Bactericidal activity against methicillin-resistant Staphylococcus aureus NRS123 (USA400) at 4 times MIC after 24 hrs by time kill assay; assay type: functional, organism-based
Staphylococcus aureus [24] = assay: Bactericidal activity against methicillin-resistant Staphylococcus aureus NRS119 up to 18 hrs by broth microdilution assay; assay type: functional; settings: NRS119, 18 h, read-out: MBC99.9
[25] = Induction of proton motive force collapse in Escherichia coli inverted membrane vesicle in presence of succinate/O2-driven PMF generation system by ACMA-based fluorescence assay; assay type: functional, cell membranes
Outline: (§4)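 E. coli inverted membrane vesicles had proton motive force generated either by ATP or by succinate/O2. PMF collapse was followed as a dose response to give EC50, with CCCP as the reference uncoupler.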

[26] = Induction of proton motive force collapse in Escherichia coli inverted membrane vesicle in presence of ATP-driven PMF generation system by ACMA-based fluorescence assay; assay type: functional, cell membranes; outline: as §4
Staphylococcus aureus [27] = assay: Antibacterial activity against methicillin-resistant Staphylococcus aureus USA300 infected in Caenorhabditis elegans AU37 assessed as reduction in bacterial burden at 20 ug/ml after 18 hrs relative to control; assay type: functional
Outline: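 L4-stage C. elegans AU37 infected on USA300 lawns for 6 h and washed with M9 buffer. 25–30 worms per well exposed to 20 μg/mL for 18 h, in triplicate. Worms then lysed and plated on TSA with 5 μg/mL nalidixic acid for 17 h at 37 °C. CFU per worm expressed as % reduction versus PBS.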

Staphylococcus aureus [28] = assay: Antibacterial activity against methicillin-resistant Staphylococcus aureus NRS123 (USA400) infected in mouse J774 cells at 4 ug/ml after 24 hrs; assay type: functional, organism-based; outline: as §2

Compound: CCCC#Cc1ccc(-c2nc(C)c(/C(C)=N/NC(=N)N)s2)cc1
- MIC (Staphylococcus aureus [1]): 1 µg/mL (≈ 2.95 µM)
- MBC (Staphylococcus aureus [2]): 8 µg/mL (≈ 23.6 µM)
- MIC (Staphylococcus aureus [3]): 1 µg/mL (≈ 2.95 µM)
- MIC (Staphylococcus aureus [4]): 1 µg/mL (≈ 2.95 µM)
- Ratio (Staphylococcus aureus [5]): >100
- Activity (HRT-18 cell line): Non-Toxic
- Activity (J774): Non-Toxic
- Activity (Staphylococcus aureus [6]): Active
- Ratio (Staphylococcus aureus [7]): <=3
- Ratio (Staphylococcus aureus [8]): <=3
- Ratio (Staphylococcus aureus [9]): <=3
- Ratio (Staphylococcus aureus [10]): 16
- MBC (Staphylococcus aureus [11]): 1 µg/mL (≈ 2.95 µM)
- MIC (Staphylococcus aureus [12]): ≤ 0.5 µg/mL
- Ratio (Staphylococcus aureus [13]): >100
- Ratio (Staphylococcus aureus [14]): <=3
- Activity (Staphylococcus aureus [15]): Active
- Ratio (Staphylococcus aureus [16]): 8
- MIC (Staphylococcus aureus [17]): 1 µg/mL (≈ 2.95 µM)
- MBC (Staphylococcus aureus [18]): 1 µg/mL (≈ 2.95 µM)
- selectivity ratio [19]: 7 to 31
- Ratio (Staphylococcus aureus [20]): <=3
- MBC (Staphylococcus aureus [21]): 2 µg/mL (≈ 5.89 µM)
- MIC (Staphylococcus aureus [22]): 1 µg/mL (≈ 2.95 µM)
- Activity (Staphylococcus aureus [23]): Active
- MBC (Staphylococcus aureus [24]): 1 µg/mL (≈ 2.95 µM)

Compound: N#CC(C#N)=NNc1cccc(Cl)c1 [CARBONYL CYANIDE M-CHLOROPHENYLHYDRAZONE]
- EC50 [25]: 210 nM
- EC50 [26]: 470 nM

Compound: CN[C@H](CC(C)C)C(=O)N[C@H]1C(=O)N[C@@H](CC(N)=O)C(=O)N[C@H]2C(=O)N[C@H]3C(=O)N[C@H](C(=O)N[C@H](C(=O)O)c4cc(O)cc(O)c4-c4cc3ccc4O)[C@H](O)c3ccc(c(Cl)c3)Oc3cc2cc(c3O[C@@H]2O[C@H](CO)[C@@H](O)[C@H](O)[C@H]2O[C@H]2C[C@](C)(N)[C@H](O)[C@H](C)O2)Oc2ccc(cc2Cl)[C@H]1O [VANCOMYCIN]
- MIC (Staphylococcus aureus [3]): 16 µg/mL (≈ 11 µM)
- Activity (Staphylococcus aureus [27]): Active
- Activity (Staphylococcus aureus [28]): inactive
- MBC (Staphylococcus aureus [11]): 256 µg/mL (≈ 177 µM)
- Activity (Staphylococcus aureus [23]): Active
